Test results published in ChEMBL document CHEMBL6177921, “Enhancing the antimycobacterial efficacy of pyridine-4-carbohydrazide: linkage to additional antimicrobial agents via oxocarboxylic acids” (RSC Med Chem, 2025).
Converted amounts (≈) assume the structure as drawn.

Tests used:
Pichia kudriavzevii [1] = assay: Antifungal activity against Candida krusei ATCC 6258 measured after 24 to 48 hrs by microdilution broth method; format: functional; conditions: time 24-48 hrs
Summary of the method: (§1)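 Yeast broth microdilution per EUCAST, slightly modified. Medium was RPMI-1640 with 2% glucose, MOPS-buffered to pH 7.0. Compounds were tested at 0.98–500 μM with final DMSO ≤1.0% (v/v). Inoculum came from 18–24 h cultures, final ~1–5 × 10^5 CFU mL−1. Plates were incubated statically, dark and humidified, at 35 ± 2 °C. MIC was read visually at 24 and 48 h (no visible growth).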

Mycobacterium avium [2] = assay: Antimycobacterial activity against INH/RIF/rifabutin/OFX/EMB resistant Mycobacterium avium CNCTC 330/88 assessed as bacterial growth inhibition incubated for 21 days by two-fold serial dilution method; format: functional; conditions: CNCTC 330/88, 504 h, time 21 day
Summary of the method: (§2)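 M. avium CNCTC 330/88 (stock suspension dilution 10−5) grown in Šula's semisynthetic liquid medium; two-fold serial dilutions 1000 to 1 μM from DMSO stocks (final DMSO 1.0% v/v); final load 1.5 × 10^5 CFU mL−1; MIC read visually as lowest concentration giving complete growth inhibition after 14 and 21 days.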

Candida parapsilosis [3] = assay: Antifungal activity against Candida parapsilosis CCM 8260 measured after 24 to 48 hrs by microdilution broth method; format: functional; conditions: Lodderomyces parapsilosis, time 24-48 hrs; summary of the method: as §1
Pichia kudriavzevii [4] = assay: Antifungal activity against Candida krusei CCM 8271 measured after 24 to 48 hrs by microdilution broth method; format: functional; conditions: time 24-48 hrs; summary of the method: as §1
Candida parapsilosis [5] = assay: Antifungal activity against Candida parapsilosis ATCC 22019 measured after 24 to 48 hrs by microdilution broth method; format: functional; conditions: Lodderomyces parapsilosis, time 24-48 hrs; summary of the method: as §1
Aspergillus fumigatus = assay: Antifungal activity against Aspergillus fumigatus ATCC 204305 measured after 24 to 48 hrs by microdilution broth method; format: functional; conditions: time 24-48 hrs
Summary of the method: (§3)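 Filamentous fungi tested by broth microdilution per EUCAST with minor changes. Compounds were tested at 0.98–500 μM with final DMSO ≤1.0% (v/v). Plates were incubated statically, dark and humidified, at 35 ± 2 °C for 24 and 48 h. MIC was the lowest concentration showing no visible growth.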

Mycobacterium avium [6] = assay: Antimycobacterial activity against INH/RIF/rifabutin/OFX/EMB resistant Mycobacterium avium CNCTC 330/88 assessed as bacterial growth inhibition incubated for 14 days by two-fold serial dilution method; format: functional; conditions: CNCTC 330/88, 336 h, time 14 day; summary of the method: as §2
Lichtheimia corymbifera = assay: Antifungal activity against Lichtheimia corymbifera CCM 8077 measured after 24 to 48 hrs by microdilution broth method; format: functional; conditions: time 24-48 hrs; summary of the method: as §3
Candida albicans [7] = assay: Antifungal activity against Candida albicans CCM 8320 measured after 24 to 48 hrs by microdilution broth method; format: functional; conditions: time 24-48 hrs; summary of the method: as §1
Mycobacterium kansasii [8] = assay: Antimycobacterial activity against multi-drug resistant Mycobacterium kansasii clinical isolate CNCTC 6509/96 assessed as bacterial growth inhibition incubated for 21 days by two-fold serial dilution method; format: functional; conditions: CNCTC 6509/96, 504 h, time 21 day
Summary of the method: (§4)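 M. kansasii clinical isolate 6509/96 (stock dilution 10−4) in Šula's semisynthetic liquid medium; two-fold serial dilutions 1000 to 1 μM, DMSO final 1.0% v/v; final load 1.5 × 10^5 CFU mL−1; MIC read visually as complete growth inhibition at 7, 14 and 21 days.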

Aspergillus flavus = assay: Antifungal activity against Aspergillus flavus CCM 8363 measured after 24 to 48 hrs by microdilution broth method; format: functional; conditions: time 24-48 hrs; summary of the method: as §3
[9] = test system: Trichophyton interdigitale; assay: Antifungal activity against Trichophyton interdigitale ATCC 9533 measured after 24 to 48 hrs by microdilution broth method; format: functional; conditions: time 24-48 hrs
Candida albicans [10] = assay: Antifungal activity against Candida albicans ATCC 24443 measured after 24 to 48 hrs by microdilution broth method; format: functional; conditions: time 24-48 hrs; summary of the method: as §1
Mycobacterium kansasii [11] = assay: Antimycobacterial activity against INH/RIF/rifabutin/OFX/EMB Mycobacterium kansasii CNCTC 6509/96 clinical isolate assessed as bacterial growth inhibition incubated for 7 days by two-fold serial dilution method; format: functional; conditions: CNCTC 6509/96, 168 h, time 7 day
Summary of the method: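 Šula's liquid semisynthetic medium; M. kansasii clinical isolate 6509/96 used at stock dilution 10−4, final ~1.5 × 10^5 CFU mL−1. Two-fold dilutions ran 1000–1 μM with final DMSO 1.0% (v/v). MIC was read visually as complete growth inhibition after 7, 14 and 21 days.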

Candida tropicalis [12] = assay: Antifungal activity against Candida tropicalis ATCC 750 measured after 24 to 48 hrs by microdilution broth method; format: functional; conditions: time 24-48 hrs; summary of the method: as §1
[13] = test system: Trichophyton interdigitale; assay: Antifungal activity against Trichophyton interdigitale CCM 8377 measured after 24 to 48 hrs by microdilution broth method; format: functional; conditions: time 24-48 hrs
Mycobacterium kansasii [14] = assay: Antimycobacterial activity against multi-drug resistant Mycobacterium kansasii CNCTC 6509/96 clinical isolate assessed as bacterial growth inhibition incubated for 14 days by two-fold serial dilution method; format: functional; conditions: CNCTC 6509/96, 336 h, time 14 day; summary of the method: as §4
[15] = test system: Mycobacterium tuberculosis; assay: Antimycobacterial activity against Mycobacterium tuberculosis H37Rv CNCTC 331/88 assessed as bacterial growth inhibition incubated for 21 days by two fold serial dilution method; format: functional; conditions: H37Rv CNCTC 331/88, 504 h, time 21 day
Candida tropicalis [16] = assay: Antifungal activity against Candida tropicalis CCM 8264 measured after 24 to 48 hrs by microdilution broth method; format: functional; conditions: time 24-48 hrs; summary of the method: as §1
[17] = test system: Mycobacterium tuberculosis; assay: Antimycobacterial activity against multidrug sensitive Mycobacterium tuberculosis H37Rv CNCTC 331/88 assessed as bacterial growth inhibition incubated for 14 days by two-fold serial dilution method; format: functional; conditions: H37Rv CNCTC 331/88, 336 h, time 14 day
[18] = Hemolytic activity in human Red blood cells assessed as effect of lipid bilayer membrane incubated for 1 hr by absorbance based spectrophotometric analysis; format: toxicity, cell-based; conditions: erythrocyte
Summary of the method: (§5)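 Human erythrocyte suspension mixed 1:1 with compound in Hartmann's solution at final 125 μM, final DMSO 1.0% (v/v), 37 °C for 1 h. After centrifugation, released haemoglobin in the supernatant was read at 405 nm. Negative control was hRBCs with 1.0% DMSO; positive control was hRBCs sonicated for 1 min.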

Staphylococcus aureus = assay: Antibacterial activity against methicillin-resistant Staphylococcus aureus ATCC 43300 assessed as bacterial growth inhibition incubated for 24 to 48 hrs by broth microdilution method; format: functional; conditions: time 24-48 hrs
Summary of the method: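 Broth microdilution per EUCAST with slight modification in cation-adjusted Mueller-Hinton broth; compounds from DMSO stocks (final DMSO ≤1.0% v/v), 0.98–500 μM; final inoculum about 5 × 10^5 CFU mL−1 from 16–24 h cultures; static incubation in dark, humidified air at 35 ± 2 °C; MIC read by eye at 24 and 48 h as lowest concentration without visible growth.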

[19] = test system: Staphylococcus epidermidis; assay: Antibacterial activity against Staphylococcus epidermidis ATCC 12228 assessed as bacterial growth inhibition incubated for 24 to 48 hrs by broth microdilution method; format: functional; conditions: time 24-48 hrs
Summary of the method: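 Broth microdilution in cation-adjusted Mueller-Hinton broth, adapted from EUCAST. Compounds were tested at 0.98–500 μM with final DMSO ≤1.0% (v/v). Inoculum came from 16–24 h cultures, final ~5 × 10^5 CFU mL−1. Plates were incubated statically, dark and humidified, at 35 ± 2 °C. MIC was read by eye at 24 and 48 h as the lowest concentration with no visible growth.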

[20] = Hemolytic activity in human Red blood cells assessed as hemolysis rate incubated for 1 hr by absorbance based spectrophotometric analysis relative to control; format: toxicity, cell-based, Erythrocyte; conditions: read-out: Activity; summary of the method: as §5

SMILES	MIC (Pichia kudriavzevii [1]) [µM]	MIC (Mycobacterium avium [2]) [µM]	MIC (Candida parapsilosis [3]) [µM]	MIC (Pichia kudriavzevii [4]) [µM]	MIC (Candida parapsilosis [5]) [µM]	MIC (Aspergillus fumigatus) [µM]	MIC (Mycobacterium avium [6]) [µM]	MIC (Lichtheimia corymbifera) [µM]	MIC (Candida albicans [7]) [µM]	MIC (Mycobacterium kansasii [8]) [µM]	MIC (Aspergillus flavus) [µM]	MIC [9] [µM]	MIC (Candida albicans [10]) [µM]	MIC (Mycobacterium kansasii [11]) [µM]	MIC (Candida tropicalis [12]) [µM]	MIC [13] [µM]	MIC (Mycobacterium kansasii [14]) [µM]	MIC [15] [µM]	MIC (Candida tropicalis [16]) [µM]	MIC [17] [µM]	other results
C/C(=N\NC(=O)c1ccncc1)C(=O)Nc1ccccc1Oc1ccccc1	> 500	≥ 1000	> 500	> 500	> 500	> 500	≥ 1000	> 500	> 500	16 (≈ 5.99 µg/mL)	> 500	> 500	> 500	4 (≈ 1.5 µg/mL)	> 500	> 500	8 (≈ 3 µg/mL)	0.5 (≈ 0.187 µg/mL)	> 500	0.25 (≈ 0.0936 µg/mL)	
C/C(=N\NC(=O)c1ccncc1)C(=O)Nc1ccc(Oc2ccccc2)cc1	> 500	500 (≈ 187 µg/mL)	> 500	> 500	> 500	> 500	500 (≈ 187 µg/mL)	> 500	> 500	2 (≈ 0.749 µg/mL)	> 500	> 500	> 500	≤ 1	> 500	> 500	≤ 1	0.25 (≈ 0.0936 µg/mL)	> 500	0.25 (≈ 0.0936 µg/mL)	Activity [18]: Non-toxic
C/C(=N\NC(=O)c1ccncc1)C(=O)NNC(=O)c1ccncc1		500 (≈ 163 µg/mL)					500 (≈ 163 µg/mL)			16 (≈ 5.22 µg/mL)				8 (≈ 2.61 µg/mL)			16 (≈ 5.22 µg/mL)	0.5 (≈ 0.163 µg/mL)		0.25 (≈ 0.0816 µg/mL)	MIC (Staphylococcus aureus): 500 µM (≈ 163 µg/mL); MIC [19]: 250 µM (≈ 81.6 µg/mL)
COc1cnc(NS(=O)(=O)c2ccc(NC(=O)/C(C)=N/NC(=O)c3ccncc3)cc2)nc1	> 500	≥ 1000	> 500	> 500	> 500	> 500	≥ 1000	> 500	> 500	32 (≈ 15 µg/mL)	> 500	> 500	> 500	32 (≈ 15 µg/mL)	> 500	> 500	32 (≈ 15 µg/mL)	2 (≈ 0.939 µg/mL)	> 500	2 (≈ 0.939 µg/mL)	
C/C(=N\NC(=O)c1ccncc1)C(=O)Nc1ccc(Oc2ccc(Cl)cc2)c(Cl)c1	> 500	500 (≈ 222 µg/mL)	> 500	> 500	> 500	> 500	500 (≈ 222 µg/mL)	> 500	> 500	64 (≈ 28.4 µg/mL)	> 500	> 500	> 500	32 (≈ 14.2 µg/mL)	> 500	> 500	64 (≈ 28.4 µg/mL)	0.5 (≈ 0.222 µg/mL)	> 500	0.5 (≈ 0.222 µg/mL)	
C/C(=N\NC(=O)c1ccncc1)C(=O)Nc1ccc(-c2ccccc2)cc1		> 250					> 250			16 (≈ 5.73 µg/mL)				8 (≈ 2.87 µg/mL)			8 (≈ 2.87 µg/mL)	≤ 0.25		≤ 0.25	hemolysis at 1 h [20]: 0.01%
C/C(=N\NC(=O)c1ccncc1)C(=O)Nc1ccc(Oc2ccc(Cl)cc2)cc1	> 500	500 (≈ 204 µg/mL)	> 500	> 500	> 500	> 500	500 (≈ 204 µg/mL)	> 500	> 500	4 (≈ 1.64 µg/mL)	> 500	> 500	> 500	1 (≈ 0.409 µg/mL)	> 500	> 500	2 (≈ 0.818 µg/mL)	0.5 (≈ 0.204 µg/mL)	> 500	0.5 (≈ 0.204 µg/mL)	
